High-throughput results deposited in PubChem BioAssay by Johns Hopkins Ion Channel Center.
KCNQ1 inh: inhibitors of human KCNQ1 channel, primary screen, cell-based, thallium flux, high-throughput. CHO-K1 KCNQ1, FluxOR thallium flux fluorescence; hits give high values. 310,000 compounds, 1.3% hits. B-score at 10 µM;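 active = compounds whose thallium flux B-score, printed positive for inhibition, exceeds three library SD while starting fluorescence stays within three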;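 also: channel opened by potassium depolarization with thallium stimulus after 20 min compound exposure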
KCNQ1 act: potentiators or activators of KCNQ1 channel, primary screen, cell-based, thallium flux, high-throughput; 310,000 compounds, 0.35% hits; CHO-K1 KCNQ1, thallium flux FluxOR fluorescence; hits give high values; B-score at 10 µM;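 active = fluorescence ratio B-score, a plate-corrected score, at least three library SD, with initial intensity B-score within 5 SD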
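Assay system: stable KCNQ1 CHO-K1 line; medium: assay buffer, equal DMSO in all wells; timing: 90 min dye loading and 20 min compound exposure, both at room temperature; technique: kinetic FluxOR thallium fluorescence, 10-s 1-Hz baseline, 110-s post-stimulus read; read-out basis: B score of baseline-normalized fluorescence ratio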
KCNK3 block: human KCNK3 channel inhibitors, primary screen, CHO cells, FluxOR thallium flux, B-score; Potassium channel subfamily K member 3 (Homo sapiens), O14649; FluxOR fluorescence; hits give low values; B-score at 10 µM; 340,000 compounds, 0.84% hits; AID 602410, 2012;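 active = B-score under library mean minus 4 SD, starting fluorescence ratio at most library mean plus 5 SD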;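 also: more negative B-score means stronger inhibition of thallium flux through KCNK3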
hERG rescue: hERG rescue from dofetilide block, primary screen, cell-based, CHO-hERG, FluxOR thallium flux, dofetilide IC70 | activation (rescue from dofetilide block), less the hit threshold, % at 10 µM | dofetilide IC70 present | 310,000 compounds, 0.51% hits;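 active = activation above the mean of controls blocked by dofetilide plus 5 SD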;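 also: thallium influx through hERG after potassium depolarization seen as dye fluorescence rise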
KCNK9 inh: KCNK9 potassium channel inhibitors, primary screen, HEK293 cells, thallium flux; Potassium channel subfamily K member 9 (Homo sapiens), Q9NPC2; FluxOR thallium flux fluorescence; hits give low values; B-score at 10 µM; 310,000 compounds, 1.2% hits; AID 488922, 2010;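 active = ratio B-score over 3 SD below the library mean, with starting fluorescence within 5 SD of its mean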;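 also: negative B-score means less thallium flux so channel inhibition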
Target sequence (Q9NPC2 whole entry, looked up): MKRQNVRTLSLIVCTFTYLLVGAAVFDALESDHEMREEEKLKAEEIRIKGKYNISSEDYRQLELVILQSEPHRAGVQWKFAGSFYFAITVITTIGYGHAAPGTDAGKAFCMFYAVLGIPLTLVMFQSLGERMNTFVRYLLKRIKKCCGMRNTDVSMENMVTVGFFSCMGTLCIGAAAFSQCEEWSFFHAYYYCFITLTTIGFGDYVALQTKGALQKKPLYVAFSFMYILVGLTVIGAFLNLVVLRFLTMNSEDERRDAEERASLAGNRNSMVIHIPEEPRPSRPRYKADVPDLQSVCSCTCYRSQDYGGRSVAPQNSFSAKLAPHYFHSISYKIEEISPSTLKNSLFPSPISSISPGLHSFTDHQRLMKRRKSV
* = called active by the depositor; i = inactive; . = no result shown. This is a sample that favours compounds with a hit; in the whole collection about 3.1% have one here.

SMILES | KCNQ1 inh | KCNQ1 act | KCNK3 block | hERG rescue | KCNK9 inh
Cc1ccccc1NC(=S)N(Cc1ccccc1)Cc1cccnc1 | i | i | i | -8 | i
O=C(COc1ccccc1)N=C1SC2CS(=O)(=O)CC2N1c1ccccc1F (stereo unspecified) | i | i | i | -7 | i
CCn1cc(CCCC(=O)NCc2ccccc2OC)c2ccccc21 | i | i | i | -3 | i
COc1ccc2c(c1)C(=NO)c1cc(OC)ccc1-2 | i | i | i | -7 | i
CC(NC(=O)c1cccc(Cn2cc([N+](=O)[O-])cn2)c1)c1ccc(C(C)(C)C)cc1 (stereo unspecified) | i | i | i | -4 | -7.6*
CS(=O)(=O)Nc1ccc(C2=NN(S(=O)(=O)c3ccccc3)C(c3cccs3)C2)cc1 (stereo unspecified) | i | i | i | -7 | -8.1*
O=C(Cn1cnc2c(OCc3ccccc3)ncnc21)NCC1CCCO1 (stereo unspecified) | . | . | i | . | .
CC(C)c1ccc(C(=O)N(c2ccccn2)C(C)c2ccco2)cc1 (stereo unspecified) | i | i | i | -7 | i
CCc1ccn2cc(-c3ccc4c(c3)OCO4)nc2c1 | i | i | i | -7 | -7.3*
Cc1ccccc1CN1C(=O)c2ccccc2Sc2ccc(C(=O)NCCN3CCOCC3)cc21 | i | i | i | -13 | i
O=C(CN1C(=O)c2ccc(Br)cc2C1=O)NCC1CCCO1 (stereo unspecified) | i | i | i | -1 | i
O=[N+]([O-])c1cc(Br)c(O)c(C=Nc2ccc(N3CCOCC3)cc2)c1 | 11* | i | i | -14 | i
Cc1ccc(NC(=O)c2ccccc2OCC(=O)Nc2ccccc2F)cc1S(=O)(=O)N(C)C | . | . | -9.6* | . | .
COC(=O)C1=CN(Cc2ccc(OC)cc2)C=C(C(=O)OC)C1c1cccs1 | i | i | i | -9 | -6.7*
C=CCn1c(=S)[nH]c2ccc(Br)cc2c1=O | i | 19* | i | 10* | i
COc1ccccc1N(CC(=O)N/N=C/c1ccc(OCC(=O)NCc2ccco2)cc1)S(=O)(=O)c1ccc(C)cc1 | i | i | i | -12 | i
COc1ccc(NC(=O)Nc2sc(=S)n(C)c2C)cc1 | i | i | i | -2 | i
CCOC1=C/C(=C/c2c(N)n3nc(-c4ccccc4)sc3nc2=O)C=CC1=O | 10* | i | i | -15 | i
CC(=O)Nc1ccc(C(=O)OCC(=O)Nc2ccccc2Sc2ccccc2)cc1 | i | i | i | -6 | -7.2*
Oc1ccc(CCNc2c3ccccc3nc3ccccc23)cc1O | i | i | i | -7 | i
CC(=O)c1c(N2CCCCC2)nc(=S)n(Cc2ccccc2)c1C | i | i | i | -11 | i
CC[C@]12c3[nH]c4ccc(Cl)cc4c3CCN1C(=O)[C@@H](CC(=O)NCCCN(C)C)C[C@@H]2C(=O)N1CCN(C(=O)c2ccco2)CC1 | . | . | i | . | .
CC(=O)Oc1cc(C)cc2oc(=O)cc(-c3ccccc3)c12 | i | i | i | -7 | i
CCc1nc2c(c(=O)[nH]1)C1(CCCC1)Cc1ccccc1-2 | i | i | i | 0 | i
CCCc1nc2oc3c(NCCCN(C)C)ncnc3c2c2c1CCCC2 | i | 8* | i | -8 | i
SMILES | KCNQ1 inh | KCNQ1 act | KCNK3 block | hERG rescue | KCNK9 inh
C=CCn1c(SCN2C(=O)c3ccccc3C2=O)nc2ccc(Cl)cc2c1=O | i | 9* | i | 3 | i
O=C(Cc1ccccc1)NCC(=O)N1CCN(Cc2cccc(Cl)c2)CC1 | . | . | i | . | .
CC(=O)OCCNc1cc(Sc2nc3ccccc3[nH]2)c2nonc2c1[N+](=O)[O-] | 7* | i | i | -33 | -8.1*
Cc1ccc(OCC(=O)N2N=C(C(F)(F)F)CC2(O)C(C)(C)C)cc1C (stereo unspecified) | 7* | i | i | -6 | i
c1ccc(-c2nc(N3CCN(c4ccccc4)CC3)nc(-n3ccnc3)n2)cc1 | i | i | i | -14 | -7.1*
CC1(C)CC(NC(=O)c2ccc(Cl)c(S(=O)(=O)N(Cc3ccccc3)c3ccccc3)c2)CC(C)(C)N1 | i | i | i | -33 | i
COc1ccccc1OCC(=O)NNC(=O)C1CCN(c2ncnc3sc(C)c(C)c23)CC1 | . | . | i | . | .
CN(C)c1ccc(CNC(=O)CCc2ccc(S(=O)(=O)N3CCCCCC3)cc2)cc1 | . | . | i | . | .
CN(C(=O)c1ccc(NC(=O)Cc2ccc(NC(=O)C3CCCN(C(=O)C4CC4)C3)cc2)cc1)C1CCCC1 (stereo unspecified) | . | . | i | . | .
C/C(=N/NC(=O)c1cc2ccccc2cc1O)c1ccco1 | i | 35* | i | 25* | i
